Measurements of several laboratories.
Lines come from different studies, so protocols differ.
Read-out: metabolic stability

`C=C1NC(=O)[C@H](C)N(O)C(=O)[C@H]([C@@H](O)C(N)=O)N(C)C(=O)[C@H](C)OC(=O)[C@@H]2C[C@H](C)CN2C1=O` gave a half-life of greater than 120 min (mouse; liver microsomes).
For `C[C@]12CC[C@H]3[C@@H](CCC4=CC(=O)CC[C@@]43C)[C@@H]1CC[C@@H]2O`, the half-life was 2.1 min (mouse; liver microsomes; 1 µM).
`O=C(c1cc(-n2sc3ncccc3c2=O)ccc1Cl)N1CCOCC1` has a half-life of greater than 120 min (mouse; liver microsomes).
The half-life of `N=c1c2c(-c3ccccc3)c(-c3ccccc3)n(Cc3ccccc3)c2ncn1[C@H]1CC[C@H](O)CC1` is reported as greater than 120 min (mouse; liver S9; 1 µM).
`Nc1ncnc2c1c(Oc1cc(Cl)ccn1)nn2C1CCC(F)(F)CC1` has a half-life of roughly 25 min (mouse; liver microsomes; 1 µM).
With `O=C(c1ccc(-n2sc3ncccc3c2=O)cc1)N1CCOCC1` the half-life was greater than 120 min (mouse; liver microsomes).
The half-life of `CCCCCCCCCCCCCCCCOCCCOP(=O)(O)CO[C@H](C)Cn1cnc2c(N)ncnc21.N` is reported as greater than 120 min (CD-1 mouse; liver microsomes; 3 µM; pH 7.4).
For `Cc1nc2c(=O)n(C)c(=O)nc-2n(C)n1`, the half-life was greater than 186 min (mouse; liver microsomes).
With `Nc1ncnc2c1c(Oc1cc(C(F)(F)F)ccn1)nn2C1CCC(F)(F)CC1` the half-life was roughly 25 min (mouse; liver microsomes; 1 µM).
For `CN1CCCCC1Cn1cc(C(=O)c2cc([N+](=O)[O-])ccc2I)c2ccccc21` (racemic), the half-life was 10.6 min (mouse; liver microsomes).
The half-life of `C[C@H](Cn1cnc2c(N)ncnc21)OCP(=O)(O)OCCCOCCCCCCCCCCCCCCCC(F)(F)F.N` is reported as greater than 120 min (CD-1 mouse; liver microsomes; 3 µM; pH 7.4).
For `Cc1cc(C)nc(Nc2ncc(C(=O)NCCc3c(C)[nH]c4ccccc34)cn2)c1`, the half-life was 39 min (CD-1 mouse; hepatocytes; 1 µM).
For `Cc1cnc(Nc2ccc(C(=O)NC3CCN(C(=O)COCCOCCOCC(=O)N4CCC(NC(=O)c5ccc(Nc6ncc(C)c(Nc7ccc(Cl)c(NS(=O)(=O)C(C)(C)C)c7)n6)cc5F)CC4)CC3)c(F)c2)nc1Nc1ccc(Cl)c(NS(=O)(=O)C(C)(C)C)c1`, the half-life was 33 min (mouse; liver microsomes).
